According to ChEMBL document CHEMBL1121388, “Analgesic narcotic antagonists. 2. 8-Alkymorphinan-6-ones” (J Med Chem, 1980):
Calls of active or inactive are those of the source. The rule behind the calls is not given here.

How the values were obtained:
Mus musculus [1] = assay: The effective dose was measured by using mouse writhing assay after the compound administered subcutaneously.; format: functional; conditions: sc
Summary of the method: (§1)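 Analgesia in the mouse writhing test induced by acetic acid, with compound given subcutaneously. Salts were dissolved in distilled H₂O; free bases were dissolved by dropwise 1 N HCl and then diluted.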

Rattus norvegicus [2] = assay: Effective dose was measured by using rat tail flick assay after subcutaneous administration; format: functional; conditions: sc
Summary of the method: (§2)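 Agonist activity in the rat heat-stimulus tail-flick test. Drug was given subcutaneously and rats were tested 20 min after dosing. Salts were dissolved in distilled H₂O; free bases were dissolved with dropwise 1 N HCl and then diluted. ED₅₀ or inactivity/lethality recorded at the dose indicated.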

Rattus norvegicus [3] = assay: The Effective dose was measured by using rat tail flick assay after the compound administered intraperitoneally at a dose of 50 uM/Kg; IA means inactive at the given dose; format: functional, organism-based
Rattus norvegicus [4] = assay: The effective dose was measured by using rat tail flick assay after the compound administered intraperitoneally.; format: functional; conditions: ip
Mus musculus [5] = assay: The Effective dose was measured by using mouse writhing assay 5 min after the compound administered subcutaneously; format: functional; conditions: sc
Rattus norvegicus [6] = species on record: Rattus norvegicus; assay: Ratio of agonist to that of antagonist activity; format: functional
Mus musculus [7] = assay: The Effective dose was measured by using mouse writhing assay after the compound administered subcutaneously at a dose of 50 umol/kg; IA means inactive at the given dose; format: functional, organism-based; summary of the method: as §1
Mus musculus [8] = assay: The Effective dose was measured by using mouse writhing assay after the compound administered subcutaneously; IA means inactive; format: functional, organism-based; summary of the method: as §1
Rattus norvegicus [9] = assay: The Effective dose was measured by using rat tail flick assay after the compound administered intraperitoneally at a dose of 25 umol/kg; IA means inactive at the given dose; format: functional, organism-based
Rattus norvegicus [10] = assay: The Effective dose was measured by using rat tail flick assay after the compound administered intraperitoneally at a dose of 50 umol/kg; IA means inactive at the given dose; format: functional, organism-based
Rattus norvegicus [11] = assay: The Effective dose was measured by using rat tail flick assay after the compound administered subcutaneously at a dose 27umol/kg; IA means inactive at the given dose; format: functional, organism-based; summary of the method: as §2
Mus musculus [12] = assay: The Effective dose was measured by using mouse writhing assay after the compound administered subcutaneously at a dose 27umol/kg; IA means inactive at the given dose; format: functional, organism-based; summary of the method: as §1
Rattus norvegicus [13] = assay: The Effective dose was measured by using rat tail flick assay after the compound administered intraperitoneally at a dose of 30 umol/kg; IA means inactive at the given dose; format: functional, organism-based
Mus musculus [14] = assay: The Effective dose was measured by using mouse writhing assay after the compound administered subcutaneously at a dose of 24 umol/kg; IA means inactive at the given dose; format: functional, organism-based; summary of the method: as §1
Rattus norvegicus [15] = assay: The Effective dose was measured by using rat tail flick assay after the compound administered intraperitoneally at a dose of 9 umol/kg; IA means inactive at the given dose; format: functional, organism-based

SMILES | ED50 (Mus musculus [1]) | ED50 (Rattus norvegicus [4]) | further results
CCC[C@@H]1CC(=O)CC23CCN(C)C(Cc4ccc(O)cc42)[C@@H]13 (stereo partly specified) | 1.37 µmol/kg |  | ED50 (Rattus norvegicus [2]): 2.46 µmol/kg
CCC[C@H]1CC(=O)CC23CCN(CC4CCC4)C(Cc4ccc(OC)cc42)[C@H]13 (stereo partly specified) | 34 µmol/kg |  | ED50 (Rattus norvegicus [3]): inactive
CCC[C@@H]1CC(=O)CC23CCN(CC4CCC4)C(Cc4ccc(O)cc42)[C@@H]13 (stereo partly specified) | > 24 µmol/kg | 4.5 µmol/kg | 
COc1ccc2c3c1O[C@H]1C(=O)CC[C@H]4[C@@H](C2)N(C)CC[C@]314 [HYDROCODONE] |  |  | ED50 (Rattus norvegicus [2]): 5.2 µmol/kg
Cl.O=C1CC[C@@H]2C3Cc4ccc(O)cc4C2(CCN3CC2CC2)C1 (stereo partly specified) |  | 2.24 µmol/kg | ED50 (Mus musculus [5]): 8.9 µmol/kg; Ratio (Rattus norvegicus [6]): 4
CC[C@H]1CC(=O)CC23CCN(CC4CC4)C(Cc4ccc(O)cc42)[C@H]13 (stereo partly specified) |  | 4.7 µmol/kg | ED50 (Mus musculus [7]): inactive
COc1ccc2c(c1)C13CCN(C)C(C2)[C@@H]1CCC(=O)C3 (stereo partly specified) | 1.72 µmol/kg |  | ED50 (Rattus norvegicus [2]): 2.32 µmol/kg
C[C@@H]1CC(=O)CC23CCN(CC4CCC4)C(Cc4ccc(O)cc42)[C@@H]13 (stereo partly specified) | 5.98 µmol/kg | 12.8 µmol/kg | 
O=C1CC[C@H]2C3Cc4ccc(O)cc4C2(CCN3CC2CC2)C1 (stereo partly specified) | 3.28 µmol/kg | 7.4 µmol/kg | Ratio (Rattus norvegicus [6]): 0.44
CC[C@@H]1CC(=O)CC23CCN(C)C(Cc4ccc(O)cc42)[C@@H]13 (stereo partly specified) | 2.11 µmol/kg |  | ED50 (Rattus norvegicus [2]): 2.31 µmol/kg
C[C@H]1CC(=O)CC23CCN(C)C(Cc4ccc(O)cc42)[C@H]13 (stereo partly specified) | 2.55 µmol/kg |  | ED50 (Rattus norvegicus [2]): > 30 µmol/kg
C=CCN1CC[C@]23c4c5ccc(O)c4O[C@H]2C(=O)CC[C@@]3(O)[C@H]1C5 [NALOXONE] |  |  | ED50 (Mus musculus [8]): inactive
COc1ccc2c3c1O[C@H]1[C@@H](O)C=C[C@H]4[C@@H](C2)N(C)CC[C@@]341 [CODEINE] | 10.3 µmol/kg |  | ED50 (Rattus norvegicus [2]): 75 µmol/kg
COc1ccc2c(c1)C13CCN(CC4CCC4)C(C2)[C@H]1[C@H](C)CC(=O)C3 (stereo partly specified) | 47 µmol/kg |  | ED50 (Rattus norvegicus [9]): inactive
CC[C@H]1CC(=O)CC23CCN(CC4CCC4)C(Cc4ccc(OC)cc42)[C@H]13 (stereo partly specified) | 14.2 µmol/kg |  | ED50 (Rattus norvegicus [10]): inactive
CC[C@H]1CC(=O)CC23CCN(CC4CC4)C(Cc4ccc(OC)cc42)[C@H]13 (stereo partly specified) | 4.4 µmol/kg | > 50 µmol/kg | 
Oc1ccc2c(c1)[C@@]13CCCC[C@@]1(O)[C@@H](C2)N(CC1CCC1)CC3 [BUTORPHANOL] | 0.34 µmol/kg | 2 µmol/kg | Ratio (Rattus norvegicus [6]): 0.17
CCC[C@H]1CC(=O)CC23CCN(CC4CCC4)C(Cc4ccc(O)cc42)[C@H]13 (stereo partly specified) | 1.06 µmol/kg | 7.67 µmol/kg | 
CN1CCC23CC(=O)CC[C@H]2C1Cc1ccc(O)cc13 (stereo partly specified) | 0.52 µmol/kg |  | ED50 (Rattus norvegicus [2]): 70 µmol/kg
CCC[C@H]1CC(=O)CC23CCN(C)C(Cc4ccc(O)cc42)[C@H]13 (stereo partly specified) |  |  | ED50 (Rattus norvegicus [11]): inactive; ED50 (Mus musculus [12]): inactive
CC[C@@H]1CC(=O)CC23CCN(CC4CCC4)C(Cc4ccc(O)cc42)[C@@H]13 (stereo partly specified) | > 24 µmol/kg | 11.6 µmol/kg | 
CC[C@H]1CC(=O)CC23CCN(C)C(Cc4ccc(O)cc42)[C@H]13 (stereo partly specified) | 2.29 µmol/kg |  | ED50 (Rattus norvegicus [2]): 33 µmol/kg
COc1ccc2c(c1)C13CCN(CC4CCC4)C(C2)[C@H]1CCC(=O)C3 (stereo partly specified) | 20.3 µmol/kg |  | ED50 (Rattus norvegicus [13]): inactive
O=C1CC[C@H]2C3Cc4ccc(O)cc4C2(CCN3CC2CCC2)C1 (stereo partly specified) | 0.047 µmol/kg |  | ED50 (Rattus norvegicus [9]): inactive
CCC[C@@H]1CC(=O)CC23CCN(CC4CC4)C(Cc4ccc(O)cc42)[C@@H]13 (stereo partly specified) |  | 3.34 µmol/kg | ED50 (Mus musculus [14]): inactive
COc1ccc2c(c1)C13CCN(CC4CC4)C(C2)[C@H]1[C@H](C)CC(=O)C3 (stereo partly specified) | > 80 µmol/kg | 9 µmol/kg | 
CCC1CCCC23CCN(CC4CCC4)C(Cc4ccc(O)cc42)[C@H]13 (stereo partly specified) | > 25 µmol/kg |  | ED50 (Rattus norvegicus [15]): inactive
C[C@H]1[C@H]2Cc3ccc(O)cc3[C@]1(C)CCN2CC1CC1 [CYCLAZOCINE] | 0.41 µmol/kg | 0.81 µmol/kg | Ratio (Rattus norvegicus [6]): 0.5
COc1ccc2c(c1)C13CCN(CC4CCC4)C(C2)[C@@H]1[C@@H](C)CC(=O)C3.Cl (stereo partly specified) | 1.38 µmol/kg | 16.4 µmol/kg | Ratio (Rattus norvegicus [6]): 0.08
